Reference: ChEMBL document CHEMBL1133365, “Synthesis and class III type antiarrhythmic activity of 4-aroyl (and aryl)-l-aralkylpiperazines” (2000)

Tests used:
Mustela putorius furo [1] = species on record: Mustela putorius furo; assay: Dose required to produce 20% increase in effective refractory period in male ferret.; type: functional
How it was run: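 Isolated tissue in buffer (mM: KCl 4, MgCl2 1.0, NaHCO3 25, KH2PO4 1.2, CaCl2 2, dextrose 11), pH 7.3, gassed 5% CO2/95% O2, 37 °C. Timolol 0.1 mM present. Stimulated with 3 msec constant-current pulses. Duplicate control readings, then each concentration read at steady state (~15 min). EC20 is the mean dose giving a 20% rise in ERP, in μM.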

Mustela putorius furo [2] = species on record: Mustela putorius furo; assay: Peak isometric tension during the basic stimulus trains (S1) during control and compound induced tension, expressed as percent control.; type: functional
How it was run: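 Same preparation: buffer pH 7.3, 5% CO2/95% O2, 37 °C, timolol 0.1 mM, 3 msec constant-current stimulation. Isometric force was recorded, and peak tension was taken during the basic S1 stimulus trains. Readings were made at steady state, about 15 min after each concentration. The change is expressed as percent of control.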

| SMILES | EC20 (Mustela putorius furo [1]) [nM] | Tension (Mustela putorius furo [2]) [%] |
| --- | --- | --- |
| O=C(c1ccc([N+](=O)[O-])cc1)N1CCNCC1 | 20000 | -33 |
| CN(CCOc1ccc(NS(C)(=O)=O)cc1)CCc1ccc(NS(C)(=O)=O)cc1 [DOFETILIDE] | 15 | 5 |
| O=C(c1ccccc1)N1CCN(CCc2ccc([N+](=O)[O-])cc2)CC1 | 140 | -7 |
| O=C(c1ccc([N+](=O)[O-])cc1)N1CCN(C(=O)c2ccc([N+](=O)[O-])cc2)CC1 | 7000 | -6 |
| O=C(c1ccc([N+](=O)[O-])s1)N1CCN(CCc2ccc([N+](=O)[O-])cc2)CC1 | 12 | 0 |
| O=C(c1ccncc1)N1CCN(CCc2ccc([N+](=O)[O-])cc2)CC1 | 1000 | 19 |
| Cc1cccc(CCN2CCC(C(=O)c3ccc(NS(C)(=O)=O)cc3)CC2)n1 | 20 | 9 |
| Nc1ccc(CCN2CCN(C(=O)c3ccc([N+](=O)[O-])cc3)CC2)cc1 | 1400 | -14 |
| O=[N+]([O-])c1ccc(CCN2CCN(c3ccncc3)CC2)cc1 | 30 | 8 |
| Nc1ccc(CCN2CCN(c3ccc(N)cc3)CC2)cc1 | >100000 | -53 |
| Nc1ccc(CCN2CCC(c3ccc(N)cc3)CC2)cc1 | 2000 | 15 |
| O=[N+]([O-])c1ccc(CCN2CCC(c3ccc([N+](=O)[O-])cc3)CC2)cc1 | 300 | 0 |
| CS(=O)(=O)Nc1ccc(C(=O)N2CCN(CCc3ccccc3)CC2)cc1 | 680 | 5 |
| O=C(c1cccc([N+](=O)[O-])c1)N1CCN(CCc2ccc([N+](=O)[O-])cc2)CC1 | 270 | -7 |
| O=C(c1ccc([N+](=O)[O-])o1)N1CCN(CCc2ccc([N+](=O)[O-])cc2)CC1 | 140 | -2 |
| CS(=O)(=O)Nc1ccc(CCN2CCN(C(=O)c3ccc(NS(C)(=O)=O)cc3)CC2)cc1 | 2000 | 1 |
| CS(=O)(=O)Nc1ccc(CCN2CCN(C(=O)c3ccc([N+](=O)[O-])cc3)CC2)cc1 | 160 | 13 |
| O=[N+]([O-])c1ccc(CCN2CCN(c3ccccc3)CC2)cc1 | 800 | 10 |
| O=C(c1ccc([N+](=O)[O-])cc1)N1CCN(CCc2ccc([N+](=O)[O-])s2)CC1 | 10 | -17 |

| SMILES | EC20 (Mustela putorius furo [1]) [nM] | Tension (Mustela putorius furo [2]) [%] |
| --- | --- | --- |
| Nc1ccc(CCN2CCN(c3ccncc3)CC2)cc1 | 15000 | 9 |
| CS(=O)(=O)Nc1ccc(CCN2CCN(c3ccncc3)CC2)cc1 | 220 | 2 |
| Nc1ccc(OCCN2CCN(c3ccc(N)cc3)CC2)cc1 | >100000 | -43 |
| O=C(c1ccc([N+](=O)[O-])cc1)N1CCN(Cc2ccc([N+](=O)[O-])cc2)CC1 | 3500 | -44 |
| O=[N+]([O-])c1ccc(OCCN2CCN(c3ccc([N+](=O)[O-])cc3)CC2)cc1 | 350 | -27 |
| O=[N+]([O-])c1ccc(N2CCN(CCc3ccccc3)CC2)cc1 | 500 | -6 |
| O=C(c1ccc([N+](=O)[O-])cc1)N1CCN(CCc2ccccc2)CC1 | 160 | -8 |
| CS(=O)(=O)Nc1ccc(C(=O)N2CCN(CCc3ccc([N+](=O)[O-])cc3)CC2)cc1 | 60 | 1 |
| O=C(c1ccc(Cl)cc1)C1CCN(CCc2ccc([N+](=O)[O-])cc2)CC1 | 300 | -4 |
| O=C(CN1CCN(C(=O)c2ccc([N+](=O)[O-])cc2)CC1)Nc1ccc([N+](=O)[O-])cc1 | 35 | 5 |
| CC(C)NCC(O)c1ccc(NS(C)(=O)=O)cc1 (centres undefined) [SOTALOL] | 3500 | -13 |
| O=C(c1ccc([N+](=O)[O-])cc1)N1CCN(CCOc2ccc([N+](=O)[O-])cc2)CC1 | 60 | 0 |
| O=C(c1ccc([N+](=O)[O-])cc1)N1CCN(CCc2ccc([N+](=O)[O-])cc2)CC1 | 3 | -3 |
| O=[N+]([O-])c1ccc(CCN2CCN(S(=O)(=O)c3ccc([N+](=O)[O-])cc3)CC2)cc1 | 1000 | -24 |
| O=[N+]([O-])c1ccc(CCN2CCN(c3ccc([N+](=O)[O-])cn3)CC2)cc1 | 1300 | -21 |
| O=[N+]([O-])c1ccc(CCN2CCN(c3ccc([N+](=O)[O-])cc3)CC2)cc1 | 30 | 5 |
| CS(=O)(=O)Nc1ccc(OCCN2CCN(C(=O)c3ccc(NS(C)(=O)=O)cc3)CC2)cc1 | 15000 | -13 |
| CS(=O)(=O)Nc1ccc(C(=O)N2CCN(CCOc3ccc(N(S(C)(=O)=O)S(C)(=O)=O)cc3)CC2)cc1 | 25000 | -14 |
